# This is a sample that favours compounds with a hit; in the whole collection about 2.3% have one here.
# TRPC6 activator: mouse TRPC6 channel activation. 0.13% of 310,000 active. HEK293-TRPC6 membrane potential dye fluorescence; active compounds read high. B-score at 10 µM. Q61143;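 active = B-score of the integrated fluorescence ratio above library mean plus 3 SD, and starting fluorescence ratio within library mean plus 5 SD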;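 also: higher score means more depolarization so channel activation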
# Target sequence (Q61143 whole entry, looked up): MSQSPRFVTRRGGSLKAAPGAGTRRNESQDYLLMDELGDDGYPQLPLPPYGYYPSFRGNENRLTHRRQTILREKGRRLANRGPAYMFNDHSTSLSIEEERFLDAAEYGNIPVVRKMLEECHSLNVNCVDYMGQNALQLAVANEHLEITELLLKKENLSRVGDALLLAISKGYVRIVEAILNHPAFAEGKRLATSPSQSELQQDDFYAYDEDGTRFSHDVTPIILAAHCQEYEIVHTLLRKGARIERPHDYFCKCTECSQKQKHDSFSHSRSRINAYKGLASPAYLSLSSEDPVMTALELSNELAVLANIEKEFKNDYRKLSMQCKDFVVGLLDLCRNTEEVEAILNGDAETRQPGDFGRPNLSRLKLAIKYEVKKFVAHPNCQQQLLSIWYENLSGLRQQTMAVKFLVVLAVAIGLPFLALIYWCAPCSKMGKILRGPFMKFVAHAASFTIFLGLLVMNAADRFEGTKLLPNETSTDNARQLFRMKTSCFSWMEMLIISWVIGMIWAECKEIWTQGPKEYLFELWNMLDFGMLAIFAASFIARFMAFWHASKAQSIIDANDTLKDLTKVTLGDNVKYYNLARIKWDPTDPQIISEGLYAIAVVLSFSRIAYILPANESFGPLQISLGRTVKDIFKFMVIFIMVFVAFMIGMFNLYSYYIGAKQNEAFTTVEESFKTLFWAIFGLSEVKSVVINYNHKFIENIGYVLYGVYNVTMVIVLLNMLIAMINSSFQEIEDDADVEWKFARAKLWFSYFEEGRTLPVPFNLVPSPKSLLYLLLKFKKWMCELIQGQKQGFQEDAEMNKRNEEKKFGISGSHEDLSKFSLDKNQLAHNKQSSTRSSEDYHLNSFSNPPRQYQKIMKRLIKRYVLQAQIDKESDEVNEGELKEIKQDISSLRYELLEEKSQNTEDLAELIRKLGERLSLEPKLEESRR
# TRPC6 inh: blocks the mouse TRPC6 cation channel; Q61143; HEK293-TRPC6, membrane potential dye, ACh-evoked depolarization; active compounds read low; B-score at 10 µM; 1.1% of 310,000 active;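 active = B-score under library mean minus 3 SD, initial fluorescence not abnormally high, positive integrated signal ratio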;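 also: B-score derived from integrated fluorescence ratio over the kinetic read; more negative B-score means stronger inhibition of depolarization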
# FID counter: counter-screen for HCV NS3 helicase inhibitors: DNA intercalator displacement. 0.17% of 290,000 active. inhibition, % at 7.9 µM. AID 1845. DNA fluorescent intercalator displacement, fluorescence; in the data active = inhibition above about 37%;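 also: 0% = vehicle and 100% = reference compound; higher means more ethidium bromide displaced from hairpin DNA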
# TRPC4 act: TRPC4 (mouse) channel activation; AID 2237; HEK293 TRPC4beta/mu-opioid, Fluo4 calcium fluorescence; active compounds read high; Q9QUQ5; 0.49% of 310,000 active; B-score at 10 µM;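 active = B-score above 5 SD of library B-scores, and initial fluorescence ratio not above library mean plus 5 SD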;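 also: positive B-score marks a calcium rise read as TRPC4 activation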
#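 Assay system: HEK293 stable line with TRPC4beta plus mu-opioid receptor; schedule: 45 min room-temperature Fluo4 loading, 110 s read; technique: kinetic Fluo4 calcium fluorescence; evaluation: integrated baseline-normalised fluorescence ratio, converted to per-well B score; controls: buffer (low) and maximal DAMGO (high)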
# TRPC4 potent: TRPC4 (mouse) allosteric potentiation; Q9QUQ5; HEK293 TRPC4beta/mu-opioid, DAMGO EC20, Fluo-4 Ca2+ flux; active compounds read high; B-score at 10 µM; 0.42% of 310,000 active; AID 2227;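 active = B-score of calcium response area above 5 SD of library B-scores, with initial fluorescence ratio within 5 SD of library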;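 also: B-score of integrated fluorescence ratio over time as area under calcium response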
# TRPC4 inh: TRPC4 (mouse) channel inhibition; Q9QUQ5; HEK293 TRPC4beta/mu-opioid, DAMGO-evoked Fluo4 calcium flux; active compounds read low; B-score at 10 µM; 0.39% of 300,000 active; AID 2247;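 active = B-score over 3 SD under the library average, no early fluorescence shift, positive overall ratio signal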
#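 Assay system: HEK293 cells with stable TRPC4beta plus mu-opioid receptor expression; Probe or stimulus: DAMGO in two steps, submaximal then maximal; Dosing: single-point compound dosing; Measured by: Fluo4 calcium-dye fluorescence, kinetic read; Read-out basis: B score from integrated Fluo4 fluorescence ratio.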
# TRPC4 spec 2: second check of whether TRPC6 inhibitors also affect mouse TRPC4. shares compounds with TRPC6 inh. inhibition, % at 10 µM. AID 2776. HEK293 TRPC4/MOR, membrane potential dye fluorescence; channel activated by saturating DAMGO dose. 42% of 920 active;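 active = compounds whose fluorescence signal differed from control wells by over 3 SD, either direction, in both duplicate plates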
# TRPC4 spec: mouse TRPC4 off-target activity of TRPC6 inhibitors; shares compounds with TRPC6 inh; HEK293 TRPC4/mu-opioid, membrane potential fluorescence; activity change, negative = inhibition, % at 10 µM; 61% of 920 active;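 active = rise or fall in signal beyond 3 SD of buffer-only wells in both replicate plates, either sign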;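 also: integrated kinetic ratio of fluorescence range over baseline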
# HEK293 MPD ctr 2-1: parental HEK293 nonspecific activity of TRPC6 inhibitors, second screen; shares compounds with TRPC6 inh; parental HEK293 membrane potential dye fluorescence; maximal acetylcholine challenge after compound addition; signal change vs control, % at 10 µM; 31% of 920 active; AID 2779;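 active = membrane potential signal moving either way by over 3 SD of the maximum-effect control, in both duplicate plates, meaning non-specific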
# HEK293 MPD ctr-1: checks TRPC6 inhibitor effects in parental HEK293 cells; 60% of 920 active; shares compounds with TRPC6 inh; parental HEK293 membrane potential dye fluorescence; membrane potential signal change, % at 10 µM; AID 2780;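 active = membrane potential signal shifting up or down by more than 3 SD of buffer-only wells, on both duplicate plates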
# HEK293 MPD ctr-2: checks TRPC6 modulator effects in parental HEK293 cells; shares compounds with TRPC6 inh; membrane potential dye fluorescence; membrane potential signal change, % at 10 µM; 51% of 2,400 active; AID 488924;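 active = membrane potential signal moves up or down beyond 5 SD from buffer-only wells, on both duplicate plates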
# HEK293 MPD ctr 2-2: second counter-screen for TRPC6 modulators: effect in parental HEK293 cells | inhibition, % at 10 µM | AID 488926 | shares compounds with TRPC6 inh | membrane potential dye fluorescence; after compound, maximal acetylcholine stimulation | 14% of 2,400 active;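 active = membrane potential signal drops by more than 5 SD from the mean control signal, in both duplicate plates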;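 also: plate controls were acetylcholine ECmax control wells for no effect and buffer only wells for full effect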
# TRPC4 ctr mod: selectivity of TRPC6 modulators against mouse TRPC4. HEK293 TRPC4/mu-opioid, membrane potential fluorescence. 69% of 2,400 active. shares compounds with TRPC6 inh. percent change from control (negative = decrease, positive = increase), % at 10 µM;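 active = membrane potential signal moved up or down beyond 5 SD of buffer control wells, in both duplicate plates, actives on both sides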;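 also: plate controls were assay buffer wells for no effect and DAMGO maximal-effect wells for full effect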
# TRPC4 ctr inh 2: mouse TRPC4 off-target activity of TRPC6 modulators, second screen; shares compounds with TRPC6 inh; HEK293 TRPC4/mu-opioid, membrane potential dye fluorescence; stimulated with maximal-effect DAMGO; inhibition, % at 10 µM; 55% of 2,400 active; AID 488928;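 active = drop in membrane potential signal beyond 5 SD of the control wells in both duplicate plates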;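 also: TRPC4 counter screen for TRPC6 hits run under conditions tuned for TRPC6 not TRPC4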
# TRPC6 inh conf: confirmation of mouse TRPC6 inhibitors; shares compounds with TRPC6 inh; HEK293-TRPC6, membrane potential dye, ACh-evoked depolarization; inhibition, % at 10 µM; 43% of 3,300 active;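 active = fluorescence ratio falls more than 5 SD below the full-stimulation control mean, in both duplicate runs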;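 also: integrated fluorescence ratio of peak minus minimum over baseline after agonist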
# TRPC6 act conf: mouse TRPC6 activator confirmation; shares compounds with TRPC6 inh; HEK293-TRPC6 membrane potential dye fluorescence, FDSS; activation, % at 10 µM; 11% of 2,800 active; AID 488961;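 active = ratio signal rise beyond 5 SD above unstimulated control wells' mean, seen in both duplicate runs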;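 also: plate controls were buffer EC0 wells for no effect and acetylcholine ECmax response for full effect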
# Starred values were filed as active, the others as inactive; i = inactive; . = not tested or not shown.
SMILES,TRPC6 activator,TRPC6 inh,FID counter,TRPC4 act,TRPC4 potent,TRPC4 inh,HEK293 MPD ctr-2,HEK293 MPD ctr 2-2,TRPC4 ctr mod,TRPC4 ctr inh 2,TRPC6 inh conf,TRPC6 act conf,others
CCS(=O)(=O)N1Cc2ccccc2CC1C(=O)Nc1ncc(C)s1 (configuration not stated),i,i,-12,i,i,i,.,.,.,.,.,.,
CNCc1c(OCc2ccccc2)ccc2ccccc12,i,-7*,15,i,i,-6*,.,.,.,.,i,.,TRPC4 spec 2=44%*;TRPC4 spec=29%*;HEK293 MPD ctr 2-1=i;HEK293 MPD ctr-1=12%*
COc1ccc(NC(=O)COC(=O)C2CC(=O)N(c3ccc(C)cc3)C2)cc1 (configuration not stated),i,i,-18,i,i,i,.,.,.,.,.,.,
CCOc1ccc2noc3c2c1C(=O)c1ccccc1-3,i,i,2,i,i,i,.,.,.,.,.,.,
c1ccc(C[C@H]2CNCCN2CCCCC2CCCCC2)cc1,i,-6*,.,i,i,i,i,i,i,48%*,i,i,
CC(C)CC(=O)Nc1nnc(S(=O)(=O)N2CCCCCC2)s1,i,i,-16,i,i,i,.,.,.,.,.,.,
O=c1nc(-c2ccccc2)c2cc(SC(F)F)ccc2[nH]1,i,i,-10,i,i,i,.,.,.,.,.,.,
CCOC(=O)N1CCN(C(=O)COC(=O)c2ccc(S(=O)(=O)N(CC)CC)cc2)CC1,i,i,.,i,i,i,.,.,.,.,.,.,
CCOC(=O)c1oc2ccccc2c1NC(=O)CN1CCN(C)CC1,i,i,7,i,i,i,.,.,.,.,.,.,
CCOCCCn1c(=N)c(C(=O)NCc2ccc3c(c2)OCO3)cc2c(=O)n3cccc(C)c3nc21,i,-5.1*,19,i,i,i,i,i,-12%*,36%*,i,i,
CCCCn1c(N)c(N(Cc2ccccc2OC)C(=O)CCC(C)C)c(=O)[nH]c1=O,i,i,-27,i,i,i,.,.,.,.,.,.,
CN1CCN(S(=O)(=O)c2cccc(C(=O)N(Cc3nnc(-c4ccccc4Cl)o3)C3CC3)c2)CC1,i,i,11,i,i,i,.,.,.,.,.,.,
CCOC(=O)C(=O)N1CCN(c2nc(-c3ccc(Cl)cc3)cs2)CC1,i,-6.2*,-30,i,i,i,i,i,i,i,i,i,
O=C(CSc1nnc(C2CC2)n1Cc1ccccc1)c1cc2ccccc2o1,i,-5.2*,-27,i,i,i,169%*,i,24%*,i,i,.,
Cc1ccc(CN2CCN(Cc3c(C)nn(-c4ccc(F)cc4)c3C)CC2CCO)o1 (configuration not stated),i,i,5,i,i,i,.,.,.,.,.,.,
CCc1cccc(OCC(=O)Nc2ccccc2N2CCCC2)c1,i,-6.1*,.,i,i,i,i,i,i,33%*,i,i,
CS(=O)(=O)N(Cc1cccc(CN(C(C(=O)O)c2ccccc2)S(C)(=O)=O)c1)C(C(=O)O)c1ccccc1 (configuration not stated),i,-8.7*,-16,i,i,i,.,.,.,.,i,i,TRPC4 spec 2=i;TRPC4 spec=i;HEK293 MPD ctr 2-1=i;HEK293 MPD ctr-1=i
N=c1n(CC(=O)c2cccs2)c2ccccc2n1Cc1ccccc1,i,-9.7*,16,i,i,i,.,.,.,.,65%*,i,TRPC4 spec 2=33%*;TRPC4 spec=i;HEK293 MPD ctr 2-1=i;HEK293 MPD ctr-1=2.0%*
O=C(Nc1ccccc1Cl)N1CCCN(c2nc(-c3ccccc3)ns2)CC1,i,-5.1*,-15,i,i,i,i,i,i,i,i,i,
S=c1[nH]nc(Cc2ccccc2)n1Cc1ccco1,i,-8.3*,-8,i,i,i,.,.,.,.,65%*,i,TRPC4 spec 2=i;TRPC4 spec=i;HEK293 MPD ctr 2-1=14%*;HEK293 MPD ctr-1=i
O=C(NC1CCCC1)C(c1ccccc1)N(Cc1cccnc1)C(=O)Cc1cccs1 (configuration not stated),i,-6.1*,-15,i,i,i,194%*,i,50%*,i,i,.,
Cc1ccc(-n2nc3c(c2NC(=O)C(C)C)CS(=O)(=O)C3)cc1,i,-5.5*,-4,i,i,i,i,i,21%*,i,i,.,
O=C(CN1CCC(n2nnc3cc(F)ccc32)CC1)NNC(=O)c1ccccc1,i,i,-3,i,i,i,.,.,.,.,.,.,
Cc1nnc2ccc(-c3cccc(NC(=O)c4ccc(Cl)nc4)c3)nn12,i,-5.8*,-5,i,i,i,i,i,-16%*,37%*,48%*,i,
CCN(CC)CCNc1ccc(CO)c2sc3ccccc3c(=O)c12,i,-5.2*,19,i,i,i,-96%*,i,-37%*,67%*,i,i,
CCCN(CC(=O)Nc1ccccc1C)C(=O)c1cccc(-n2cnnn2)c1,i,i,-9,i,i,i,.,.,.,.,.,.,

# High-throughput results deposited in PubChem by several laboratories.
